The target in test [1] is T1, Beta-2 adrenergic receptor (Homo sapiens, UniProt P07550). As to the kind of experiment: Agonist activity at human beta2-adrenoceptor expressed in HEK cells assessed as increase of cAMP level after 10 mins by radioimmunoassay. The format is functional, cell-based, HEK293. Background: Cyclic AMP is a second messenger, typically raised through Gs and lowered through Gi signalling.

Test [2] deals with T1, Beta-2 adrenergic receptor. In words: Displacement of [3H]-dihydroalprenolol from human beta2-adrenoceptor expressed in HEK cells after 4 hrs. The format is cell-based, HEK293. Background: In a radioligand displacement assay an active substance lowers the binding of a labelled ligand.
In test [3] the target is Muscarinic acetylcholine receptor M3 (Homo sapiens, UniProt P20309). As to the kind of experiment: Displacement of [3H]-N-methyl-scopolamine from human muscarinic M3 receptor after 6 hrs by cell based assay. In short, it runs like this: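 Human M3 receptor-expressing cell membranes incubated up to 6 h at 37 °C with 1 nM [3H]N-methyl-scopolamine and serial dilutions of compound. Buffer 10 mM Hepes, 100 mM NaCl, 10 mM MgCl2, pH 7.4 at 37 °C. IC50 from displacement converted to Ki by Cheng–Prusoff.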
Sequence of Muscarinic acetylcholine receptor M3 (P20309 whole entry): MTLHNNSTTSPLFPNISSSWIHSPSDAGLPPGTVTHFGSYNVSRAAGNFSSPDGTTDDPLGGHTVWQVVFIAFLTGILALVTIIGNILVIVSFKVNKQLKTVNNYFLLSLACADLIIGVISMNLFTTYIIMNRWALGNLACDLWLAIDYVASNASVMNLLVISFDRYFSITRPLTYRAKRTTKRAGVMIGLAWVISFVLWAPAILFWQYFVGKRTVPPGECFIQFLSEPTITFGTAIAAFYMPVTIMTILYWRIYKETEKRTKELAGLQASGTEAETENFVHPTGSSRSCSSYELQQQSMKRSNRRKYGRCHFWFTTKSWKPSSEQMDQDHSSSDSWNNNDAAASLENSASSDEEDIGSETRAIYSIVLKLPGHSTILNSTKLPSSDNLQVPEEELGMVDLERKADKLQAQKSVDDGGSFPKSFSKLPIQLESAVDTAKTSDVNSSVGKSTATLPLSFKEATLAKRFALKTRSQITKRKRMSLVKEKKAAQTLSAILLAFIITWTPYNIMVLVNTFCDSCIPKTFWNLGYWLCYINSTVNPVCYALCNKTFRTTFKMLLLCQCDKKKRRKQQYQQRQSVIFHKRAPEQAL

T1 sequence (P07550 whole entry): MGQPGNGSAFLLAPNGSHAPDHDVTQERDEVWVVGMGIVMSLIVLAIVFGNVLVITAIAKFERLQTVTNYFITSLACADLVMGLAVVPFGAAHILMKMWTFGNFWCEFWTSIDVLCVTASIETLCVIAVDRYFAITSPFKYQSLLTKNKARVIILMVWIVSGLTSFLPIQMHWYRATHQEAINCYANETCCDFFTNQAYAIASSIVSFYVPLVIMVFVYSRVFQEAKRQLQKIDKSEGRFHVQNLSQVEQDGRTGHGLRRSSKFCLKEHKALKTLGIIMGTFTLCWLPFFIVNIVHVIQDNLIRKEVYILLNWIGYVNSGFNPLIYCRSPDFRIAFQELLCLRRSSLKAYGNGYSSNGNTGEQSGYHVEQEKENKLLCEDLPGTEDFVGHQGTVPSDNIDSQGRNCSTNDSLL

As usually defined, the EC50 is the concentration that produces a half-maximal response. Usually Ki stands for the equilibrium dissociation constant of an inhibitor or competing ligand from its target. Lower therefore signals tighter binding. For the compound `O=C(Nc1ccccc1-c1ccccc1)OC1CCN(CCCCCCCNC[C@H](O)c2ccc(O)c3[nH]c(=O)ccc23)CC1`, the EC50 in test [1] came out at 1.1 nM. Further, the inhibition constant Ki in test [2] was 10 nM; in test [3], 0.74 nM.
For the compound `NCCCN1CCC(OC(=O)Nc2ccccc2-c2ccccc2)CC1`, the inhibition constant Ki in test [3] was found to be 67 nM.
As to `NCCCCN1CCC(OC(=O)Nc2ccccc2-c2ccccc2)CC1`, the affinity in test [3], expressed as Ki, was 84 nM.
Still for that read-out and setting: with `CCCCCN1CCC(OC(=O)Nc2ccccc2-c2ccccc2)CC1` the figure was 14 nM; with `CCCCCCCN1CCC(OC(=O)Nc2ccccc2-c2ccccc2)CC1`, 5.1 nM; with `CCCCCCCCCN1CCC(OC(=O)Nc2ccccc2-c2ccccc2)CC1`, 9.5 nM.
In test [3], `CCCCCCCCN1CCC(OC(=O)Nc2ccccc2-c2ccccc2)CC1` displayed a Ki of 7 nM.
Compound `O=C(Nc1ccccc1-c1ccccc1)OC1CCNCC1` registered a Ki in test [3] of 46 nM.
On the same count and under the same terms, under `NCCCCCCN1CCC(OC(=O)Nc2ccccc2-c2ccccc2)CC1` stands 19 nM; under `CCCN1CCC(OC(=O)Nc2ccccc2-c2ccccc2)CC1`, 77 nM.
In the case of `O=C(Nc1ccccc1-c1ccccc1)OC1CCN(CCCCCCCCCNC[C@H](O)c2ccc(O)c(CO)c2)CC1`, the concentration for a half-maximal effect (EC50) in test [1] is 14 nM. The Ki in test [2] amounted to 61 nM; in test [3], 0.14 nM.
In test [3], `CCCCN1CCC(OC(=O)Nc2ccccc2-c2ccccc2)CC1` registered an inhibition constant Ki of 17 nM.
Turning to `O=CNc1cc([C@@H](O)CNCCCCCCCCCN2CCC(OC(=O)Nc3ccccc3-c3ccccc3)CC2)ccc1O`, the EC50 in test [1] came to 2.6 nM. For the same compound, the Ki stood at 21 nM in test [2] and 0.14 nM in test [3].
With `CCCCCCN1CCC(OC(=O)Nc2ccccc2-c2ccccc2)CC1`, in test [3], the Ki was 4.8 nM.
Regarding `NCCCCCCCCN1CCC(OC(=O)Nc2ccccc2-c2ccccc2)CC1`, in test [3], the affinity, expressed as Ki, was 1.8 nM.
On the same count and under the same terms, with `NCCCCCCCCCCCCN1CCC(OC(=O)Nc2ccccc2-c2ccccc2)CC1` the figure was 2.6 nM; with `NCCCCCCCCCCCN1CCC(OC(=O)Nc2ccccc2-c2ccccc2)CC1`, 2.5 nM.
`NCCCCCCCCCCN1CCC(OC(=O)Nc2ccccc2-c2ccccc2)CC1` displayed an inhibitory constant (Ki) in test [3] of 1.6 nM.
In turn, `CCCCCCCCCCN1CCC(OC(=O)Nc2ccccc2-c2ccccc2)CC1` had an inhibition constant Ki in test [3] of 25 nM.
On the same count and under the same terms, with `CCCCCCCCCCCN1CCC(OC(=O)Nc2ccccc2-c2ccccc2)CC1` the figure was 48 nM; with `NCCCCCN1CCC(OC(=O)Nc2ccccc2-c2ccccc2)CC1`, 98 nM.
With `CCN1CCC(OC(=O)Nc2ccccc2-c2ccccc2)CC1`, in test [3], affinity was put at a Ki of 55 nM.
Take `NCCCCCCCN1CCC(OC(=O)Nc2ccccc2-c2ccccc2)CC1`: the affinity in test [3], expressed as Ki, was 0.53 nM.
Take `C[N+]1(CCCCCCCCCNC[C@H](O)c2ccc(O)c3[nH]c(=O)ccc23)[C@@H]2C[C@H](OC(=O)C(O)(c3cccs3)c3cccs3)C[C@@H]1[C@H]1O[C@H]12` (stereo not given in full): in test [1], the EC50 came out at 0.9 nM. Further, the Ki came out at 36 nM in test [2] and 4.6 nM in test [3].
In the same order, the values of `NC(=O)C(c1ccccc1)(c1ccccc1)[C@@H]1CCN(CCCCCCCCCNCC(O)c2ccc(O)c3[nH]c(=O)ccc23)C1` (stereo not given in full) are 3.3 nM, 60 nM and 32 nM.
With `NCCCCCCCCCN1CCC(OC(=O)Nc2ccccc2-c2ccccc2)CC1`, the Ki in test [3] is 0.75 nM.
In the case of `CN1CCC(OC(=O)Nc2ccccc2-c2ccccc2)CC1`, the affinity in test [3] corresponds to a Ki of 22 nM.
With `O=C(Nc1ccccc1-c1ccccc1)O[C@H]1C[N+]2(CCCCCCCCCNCC(O)c3ccc(O)c4[nH]c(=O)ccc34)CCC1CC2` (stereo not given in full), in test [1], the concentration giving a half-maximal response (EC50) was 8.9 nM. In addition, the inhibitory constant (Ki) in test [2] amounted to 123 nM; in test [3] it was 140 nM.
In the same order, the values of `O=C(Nc1ccccc1-c1ccccc1)NC1CCN(CCCCCCCCCNCC(O)c2ccc(O)c3[nH]c(=O)ccc23)CC1` (stereo not given) are 8.4 nM, 115 nM and 7.5 nM.
The corresponding values for `O=C(Nc1ccccc1-c1ccccc1)OC1CCN(CCCCCCCCNC[C@H](O)c2ccc(O)c3[nH]c(=O)ccc23)CC1` are 0.32 nM, 3.4 nM and 0.32 nM.
In turn, `NCCN1CCC(OC(=O)Nc2ccccc2-c2ccccc2)CC1` showed a Ki in test [3] of 50 nM.
With `O=C(Nc1ccccc1-c1ccccc1)OC1CCN(CCCNC[C@H](O)c2ccc(O)c3[nH]c(=O)ccc23)CC1`, the concentration giving a half-maximal response (EC50) in test [1] amounted to 1.3 nM. Moreover, the figures for the Ki in test [2] and in test [3] were 19 nM and 28 nM, respectively.

The values above are taken from ChEMBL document CHEMBL1681687, “Discovery of muscarinic acetylcholine receptor antagonist and beta 2 adrenoceptor agonist (MABA) dual pharmacology molecules” (Bioorg Med Chem Lett, 2011).
